An excerpt weighted towards active compounds, which were near 3.7% of everything screened.
MPTP inh: permeability transition pore inhibition. isolated mouse mitochondria, Ca2+ swelling absorbance, 30 min. inhibition, % at 10 µM. 360,000 compounds, 1.4% hits;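 active = inhibition of 50% or more, scaled per plate between neutral and stimulator controls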;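 also: 0% = DMSO wells given calcium and 100% = 1 mM EGTA wells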
procasp7 counter: counter-screen: procaspase-7 (human) activation. P55210. recombinant procaspase-7, Ac-DEVD-pNA absorbance 405 nm; D23A/D198A/D206A triple mutant, cannot self-cleave; scale: DMSO 0, 5 µM enzyme 100. activation, % at 8.5 µM. 330,000 compounds, 0.093% hits. AID 463210;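 active = percent activation above the screen-wide mean plus 3 SD, cut at about 25% in these data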
Target sequence (P55210 whole entry D23A/D198A/D206A): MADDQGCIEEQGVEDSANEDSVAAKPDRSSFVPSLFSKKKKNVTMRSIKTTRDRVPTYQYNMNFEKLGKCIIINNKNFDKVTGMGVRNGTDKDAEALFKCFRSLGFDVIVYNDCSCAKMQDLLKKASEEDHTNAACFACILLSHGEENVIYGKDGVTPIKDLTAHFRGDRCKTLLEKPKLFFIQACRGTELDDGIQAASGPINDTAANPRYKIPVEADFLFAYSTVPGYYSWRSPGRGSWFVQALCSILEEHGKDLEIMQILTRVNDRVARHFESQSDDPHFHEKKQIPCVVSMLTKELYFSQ
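System: Procaspase-7 triple mutant (PC-7 D3A); measure: % activation from two-timepoint absorbance difference, scaled to controls; times: 1 h compound preincubation, 2 h substrate cleavage, 25 °C; also added: Ac-DEVD-pNA substrate, 400 µM as added; measured by: Epi-absorbance of released pNA at 405 nm, two timepoints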
GRIN3A LBD mod: modulates the human NR3A ligand-binding domain. Tm shift relative to glycine control, % at 25 µM. NR3A LBD differential scanning fluorimetry, Tm shift; 0% = protein alone, 100% = glycine-bound protein. AID 1259313. 340,000 compounds, 2.5% hits;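 active = melting temperature shift of at least 10% of the positive control shift, at one fixed dose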
aDG glyco act: alpha-DG glycosylation activation; AID 624168; 360,000 compounds, 0.22% hits; Pro5-aDG cells, alpha-DG glycosylation AlphaScreen (IIH6); 0% Pro5, 100% B10-LARGE cell signal; activation, % at 10 µM;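 active = activation of at least 8% versus controls, or a plate z-score of at least 8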;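 also: Pro5 are CHO cells carrying HIG-tagged alpha-DG that lacks glycosylation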
proCasp3 act: procaspase-3 (human) activation. activation, % at 8.5 µM. recombinant procaspase-3 D3A, Ac-DEVD-pNA absorbance 405 nm. AID 463141. 330,000 compounds, 0.11% hits. P42574;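 active = activation above the mean of all tested compounds plus 3 SD, cut at about 21% in these data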;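 also: 0% = DMSO alone and 100% = DMSO wells spiked with extra 5 µM PC-3 D3A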
Target sequence (P42574 whole entry D9A/D28A/D175A): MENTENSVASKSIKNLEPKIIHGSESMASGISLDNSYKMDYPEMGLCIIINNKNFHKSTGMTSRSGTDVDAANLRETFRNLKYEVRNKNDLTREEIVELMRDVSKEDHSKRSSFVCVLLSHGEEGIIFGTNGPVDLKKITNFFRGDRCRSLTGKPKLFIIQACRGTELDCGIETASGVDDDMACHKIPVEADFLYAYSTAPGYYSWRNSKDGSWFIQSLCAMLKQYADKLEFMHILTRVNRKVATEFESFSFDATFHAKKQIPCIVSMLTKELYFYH
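Technique: 405 nm absorbance of p-nitroaniline, reads at 0 and 120 min; Test system: Procaspase-3 D3A mutant; Incubation: 1 h enzyme-compound preincubation, then 2 h substrate reaction, 25 °C; Repeats: singlicate, each compound tested once; Benchmarks: low control DMSO wells, high control DMSO plus 5 µM PC-3 D3A.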
Numbers without * were called inactive; · = no result shown.

SMILES | MPTP inh | procasp7 counter | GRIN3A LBD mod | aDG glyco act | proCasp3 act
CCOc1cc(/C=N/NC(=O)Cn2nc([N+](=O)[O-])cc2C)cc(Br)c1OCc1ccccc1C | 15 | 12 | 13* | -1 | -4
CCCCOC(=O)c1c(C)oc2ccc(NS(=O)(=O)c3ccc4c5c(cccc35)C(=O)N4)cc12 | 0 | 2 | 15* | 0 | 10
CCOc1ccccc1N1CCN(CC(=O)Nc2nccs2)CC1 | 1 | · | · | 0 | ·
NC(=O)C1CC2(C1)CC(C(N)=O)C2 (configuration not stated) | -1 | · | 0 | 0 | ·
COc1cc(/C=C/C(=O)N2C(=O)c3cccc(N)c3C2=O)cc(OC)c1OC | 2 | -7 | 1 | 0 | 6
COc1ccc(/C=C2\SC(N3CCc4ccccc4C3)=NC2=O)cc1 | 4 | 6 | 12* | 0 | -1
CCOC(=O)CCCCCC(=O)Nc1ccc2c(c1)C(=O)N([C@H](C)CO)C[C@H](C)[C@@H](CN(C)S(C)(=O)=O)OCCCC[C@@H](C)O2 | -2 | · | · | 2 | ·
COc1ccc(CNC(=O)CC2C[C@H](C(=O)N3CCOCC3)[C@@]3(C)c4[nH]c5ccccc5c4CCN3C2=O)cc1OC (some centres not stated) | -1 | 14 | 3 | 0 | 9
O=C(Nn1c(O)c(C=C2N=c3ccccc3=N2)sc1=S)c1ccccc1Cl | 1 | -43 | 23* | 0 | -29
COC(=O)c1ccc2c(c1)N(C)S(=O)(=O)c1cnc(SCC(=O)C(C)(C)C)nc1-2 | -1 | 1 | 11* | 0 | 0
COC(=O)c1nn(-c2ccccc2)c(Cl)c1/C=N/OCc1ccc(Cl)cc1Cl | -5 | 7 | 12* | 0 | 6
O=C(NCc1ccco1)/C(=C/c1ccc(F)cc1)NC(=O)c1ccccc1 | 0 | -1 | 1 | 0 | 9
CN(C)c1ccc(C(CNS(=O)(=O)c2ccc(F)c(F)c2)c2c[nH]c3ccccc23)cc1 (configuration not stated) | 6 | -5 | 23* | 0 | 2
Cc1noc(NS(=O)(=O)c2ccc(NC(=O)c3ccc(N4C(=O)c5ccccc5C4=O)cc3)cc2)c1C | 0 | -2 | -13 | 0 | 0
Cc1cc(S(=O)(=O)NCC(C)C)ccc1OCC(=O)NCC1CCCO1 (configuration not stated) | 0 | -3 | 1 | 0 | -4
O=C(Nc1ccccc1Cl)c1ccccc1Oc1ccc(C(F)(F)F)cc1[N+](=O)[O-] | 3 | 1 | 12* | 0 | -11
Cc1c(C(=O)Nc2nccs2)sc2nc(-c3cccs3)cc(C(F)(F)F)c12 | 14 | -3 | 28* | 0 | -4
COc1cc(OC)cc(C2=Cc3ccccc3C(CC(C)=O)N2c2ccc(C#CC3(N)CCCCC3)cc2)c1 (configuration not stated) | 4 | · | · | 0 | ·
CC(C)=CCOc1ccc([C@@H]2COc3c(ccc4c3C=CC(C)(C)O4)C2)c(O)c1 | 4 | 3 | 15* | 0 | -3
CN(C)CC(O)COc1cccc(OCC(O)CN(C)C)c1 (configuration not stated) | 5 | 14 | -1 | 0 | 3
CC(O)C(NS(=O)(=O)c1ccc(Cl)cc1)C(=O)OCC(=O)c1c[nH]c2ccccc12 (configuration not stated) | 6 | 3 | 2 | 0 | -3
CN(CC(=O)Nc1ccc(F)cc1)S(=O)(=O)c1ccc2c(c1)c(=O)n(C)c(=O)n2C | -2 | 4 | 10* | 1 | 2
COc1cc(OC)c(C(=O)OCC(=O)NCC2CCCCC2)cc1OC | -1 | · | 5 | 0 | ·
Fc1ccccc1-c1nc(-c2ccc(Cl)cc2)no1 | -2 | 0 | 21* | 0 | -5
O=C1C=CC(c2c[nH]c3ccccc23)CC1 (configuration not stated) | -1 | · | · | 0 | ·
SMILES | MPTP inh | procasp7 counter | GRIN3A LBD mod | aDG glyco act | proCasp3 act
CCOC(=O)C1(CC2CCCCO2)CCN(C(=O)Nc2cccc(SC)c2)CC1 (configuration not stated) | -1 | 2 | 11* | 0 | 1
Fc1ccc(-c2ccc(Nc3cccc(F)c3)nn2)cc1 | 2 | 9 | 30* | 0 | -4
COc1ccc(-c2nc(SCC(=O)Nc3cccc(S(N)(=O)=O)c3)n[nH]2)cc1 | -2 | · | 11* | 0 | ·
Fc1ccc(-c2nc3ccc(Br)cn3c2Cc2ccccc2C(F)(F)F)cc1 | 0 | · | · | 5 | ·
CC(=O)NCCC(=O)Nc1nc(-c2c[nH]c3ccccc23)cs1 | 2 | · | 5 | 0 | ·
Oc1ccccc1/C=N/NC(=S)NCCc1ccccc1 | 2 | · | 28* | 1 | ·
CCOc1ccccc1C1c2[nH]c3ccccc3c2C[C@H]2C(=O)N(C3CC3)CC(=O)N12 (some centres not stated) | 0 | -6 | 0 | 0 | -10
CCOC(=O)C1CCN(CC(O)COCc2ccccc2)CC1 (configuration not stated) | -1 | -6 | 14* | 0 | -2
O=C(COC(=O)CCNS(=O)(=O)c1ccccc1)Nc1ccc(OC(F)F)cc1 | 0 | 2 | 0 | 1 | 7
Cc1ccc(S(=O)(=O)NC(=O)C2(C)CCN2C(=O)Cc2cccs2)nc1 (configuration not stated) | -1 | · | · | 0 | ·
CCN1C(=O)[C@H]2[C@@H](c3ccc(C(F)(F)F)cc3)N[C@]3(CCCN(Cc4ccc(F)cc4)C3=O)[C@H]2C1=O | 0 | · | · | 0 | ·
COc1ccc2oc(C(=O)Nc3nc4ccc(S(C)(=O)=O)cc4s3)c(C)c2c1 | 0 | -4 | 19* | 1 | 12
Cc1ccc(C(=O)N/C(=C\c2ccc(-c3ccccc3[N+](=O)[O-])o2)C(=O)NCCCN(C)C)cc1 | 0 | -4 | -1 | 3 | 10
O=C1NC[C@H](CCCCN2CCN(CCc3ccc(O)cc3)C(=O)C2=O)N(CCC2CCCCC2)C1=O | 0 | · | · | 0 | ·
CCCCNC(=O)c1onc(CSc2ccc(OC)cc2)c1C(=O)O | 0 | -12 | 12* | 0 | 0
CC(C)n1ncc2c(C(=O)Nc3ccccc3SCC(N)=O)cc(C3CC3)nc21 | 0 | · | · | 0 | ·
O=C(OCc1c(-c2ccccc2)ncc2ccccc12)c1ccc(F)cc1 | 0 | 1 | 14* | 1 | -1
CC1CN(C(C)C)C(C)CC1OC(=O)c1ccccc1 (configuration not stated) | 2 | · | 0 | 0 | ·
Cc1cccc(C)c1NC(=O)COC(=O)c1c2c(nc3ccccc13)/C(=C\c1ccc3c(c1)OCO3)CCC2 | 3 | -25 | 7 | 0 | -17
O=C(N/N=C/c1ccc2c(c1)OCO2)C(=O)Nc1ccccc1Cl | 1 | · | 14* | 0 | ·
COc1ccc(N2CCN(C(=O)c3cc(S(=O)(=O)N4CCCCCC4)ccc3OC)CC2)cc1 | -2 | · | 2 | 0 | ·
COc1ccc(CCNC(=O)CSc2nc3c(sc(=S)n3-c3ccccc3)c(=O)[nH]2)cc1OC | 0 | · | · | 0 | ·
Nc1ccc(N=Nc2ccccc2)cc1[N+](=O)[O-] | 20 | · | 29* | -1 | ·
Cc1noc(C)c1S(=O)(=O)NC(=O)C1(C)CCN1C(=O)c1ccccc1CCc1ccccc1 (configuration not stated) | 0 | · | · | 0 | ·
Cc1ccc(F)cc1NC(=O)/C=C/c1ccc(S(=O)(=O)N2CCOCC2)cc1 | 0 | -13 | 15* | 0 | 2

Source: PubChem BioAssay (several laboratories)
